Compound activity deposited in PubChem by several laboratories.
PolyA inhibitor = yeast polyadenylation inhibition; activity score, % at 12 µM; S. cerevisiae SKY197-pL101 polyadenylation reporter, beta-gal luminescence; efflux-impaired pdr1/pdr3 knockout yeast; score 100 = 6 SD above DMSO; AID 1875; 0.02% of 300,000 active;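 active means lowest replicate activity score at least 50, where 100 means six control SD above control mean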;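 further: yeast exposed to compound for 9 h at 30 °C; higher score means more reporter readthrough which indicates perturbed polyadenylation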
proCasp3 act = activators of human procaspase-3 | recombinant procaspase-3 D3A, Ac-DEVD-pNA absorbance 405 nm | 0.11% of 330,000 active | AID 463141 | P42574 | activation, % at 8.5 µM;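 active means activation above the mean of all tested compounds plus 3 SD, cut at about 21% in these data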
Target sequence (P42574 whole entry D9A/D28A/D175A): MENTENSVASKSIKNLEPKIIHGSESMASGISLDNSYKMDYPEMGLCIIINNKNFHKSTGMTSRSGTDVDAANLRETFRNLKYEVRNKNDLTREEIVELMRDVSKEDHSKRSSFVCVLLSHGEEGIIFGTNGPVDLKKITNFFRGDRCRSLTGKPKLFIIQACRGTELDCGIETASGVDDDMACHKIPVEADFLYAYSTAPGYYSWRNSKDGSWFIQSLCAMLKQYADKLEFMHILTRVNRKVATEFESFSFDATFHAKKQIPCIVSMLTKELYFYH
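Compound: 8.5 µM single point, 0.8% DMSO / Material: Autoprocessing-dead procaspase-3 D3A mutant enzyme / Timing: 1 h preincubation plus 2 h reaction at 25 °C / Medium: Zinc-free HEPES/NaCl buffer with 0.01% Triton X-100 at pH 7.4 / Technique: 405 nm absorbance of p-nitroaniline, reads at 0 and 120 min / Repeats: one well per compound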
procasp7 counter = counter-screen for procaspase-3 activators: activators of human procaspase-7; P55210; recombinant procaspase-7, Ac-DEVD-pNA absorbance 405 nm; D23A/D198A/D206A triple mutant, cannot self-cleave; scale: DMSO 0, 5 µM enzyme 100; activation, % at 8.5 µM; 0.093% of 330,000 active; AID 463210;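 active means percent activation above the screen-wide mean plus 3 SD, cut at about 25% in these data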
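Material: Procaspase-7 triple mutant (PC-7 D3A) | Quantity: 2 µM procaspase-7 mutant as dispensed | Reagent: DEVD-pNA substrate | Times: 1 h preincubation, 2 h reaction | Technique: 405 nm absorbance of p-nitroaniline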
AHR activator = human AHR activation. AHR-responsive luciferase reporter cells, luminescence. P35869. activation, % at 5 µM. 2.5% of 320,000 active; in the data active means activation above about 47%
procasp7 triplic = counter-screen for procaspase-3 activators: activators of human procaspase-7; shares compounds with proCasp3 act; recombinant procaspase-7, Ac-DEVD-pNA absorbance; asp23/198/206-to-Ala mutant, cannot self-cleave; activation, % at 8.5 µM; 210 tested, under 10 active; AID 488941;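 active means mean activation above a set limit taken from an earlier procaspase-7 screen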
proCasp3 confirm = procaspase-3 (human) activation, confirmed; recombinant PC-3 D3A, Ac-DEVD-pNA absorbance 405 nm; 100% is higher-enzyme control; activation, % at 8.5 µM; 10% of 210 active; shares compounds with proCasp3 act; AID 488954;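 active means mean activation above a set limit carried over from the earlier primary screen, cut at about 22% in these data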
PC3 dual counter = counter-screen: procaspase-3 (human) activation. shares compounds with procasp7 counter. 290 tested, under 10 active. activation, % at 8.5 µM. AID 493114. recombinant PC-3 D3A, Ac-DEVD-pNA absorbance 405 nm; aspartates 9, 28, 175 changed to alanine; 100% = enzyme control;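 active means mean percent activation across triplicates above a set limit taken from the earlier primary procaspase-3 screen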
Procasp7 act = confirmation of dual procaspase activators: human procaspase-7 activation; AID 493115; recombinant procaspase-7, Ac-DEVD-pNA absorbance 405 nm; D23A/D198A/D206A mutant that cannot self-cleave; shares compounds with procasp7 counter; 290 tested, under 10 active; activation, % at 8.5 µM;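 active means mean activation above a set limit carried over from the earlier primary screen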
A number is an active result. Rows were chosen to be rich in hits. Some 2.6% of all compounds tested hit in one or more screens of this group.

`C[C@]12CCC3C(CC[C@H]4C[C@H](O)CC[C@]34C)C1[C@@H](O)[C@@H](O)[C@@H]2O` (some centres undefined) gave proCasp3 act inactive, procasp7 counter inactive and AHR activator inactive.
Screening Cc1ccc(-c2nc3ccccc3c(=O)n2-c2cccc(C)n2)cc1 returned PolyA inhibitor inactive, proCasp3 act 44, procasp7 counter inactive, AHR activator inactive, procasp7 triplic inactive and proCasp3 confirm inactive.
For CCCCn1c(N)c(C(=O)NCc2cccs2)c2nc3ccccc3nc21 the results were PolyA inhibitor inactive, proCasp3 act 46, procasp7 counter inactive, AHR activator inactive, procasp7 triplic inactive and proCasp3 confirm inactive.
`CN(C)c1ccc(/C=C/C=C/c2sc3ccccc3[n+]2C)cc1` gave PolyA inhibitor inactive, proCasp3 act inactive, procasp7 counter inactive and AHR activator inactive.
For CCCCn1c(N)c(C(=O)OCCOC)c2nc3ccccc3nc21 the results were PolyA inhibitor inactive, proCasp3 act inactive, procasp7 counter inactive and AHR activator inactive.
`COCCCn1c(N)c(C(=O)NCCC(C)C)c2nc3ccccc3nc21` gave PolyA inhibitor inactive, proCasp3 act 32, procasp7 counter inactive, AHR activator inactive, procasp7 triplic inactive and proCasp3 confirm inactive.
For CC[n+]1c(/C=C/C=C/c2ccc(N(C)C)cc2)sc2ccccc21 the results were PolyA inhibitor inactive, proCasp3 act 39, procasp7 counter inactive, AHR activator inactive, procasp7 triplic inactive and proCasp3 confirm inactive.
`Nc1c(C(=O)NCc2ccco2)c2nc3ccccc3nc2n1Cc1ccccc1` gave PolyA inhibitor inactive, proCasp3 act inactive, procasp7 counter 46, AHR activator inactive, PC3 dual counter inactive and Procasp7 act inactive.
CCCOC(=O)c1c(N)n(Cc2cccs2)c2nc3ccccc3nc12 was read as PolyA inhibitor inactive, proCasp3 act 48, procasp7 counter inactive, AHR activator inactive, procasp7 triplic inactive and proCasp3 confirm inactive.
`CCC1(C2=NCCN2)Cc2ccccc2O1` (centres undefined) gave proCasp3 act inactive, procasp7 counter inactive and AHR activator inactive.
Screening COC(=O)C1=C(c2cccc(OCc3ccccc3)c2)C[C@@H]2CC[C@H]1N2C(=O)NCCN1CCOCC1 returned proCasp3 act inactive, procasp7 counter inactive and AHR activator inactive.
`C1CCC(NC2CCCCC2)CC1` gave proCasp3 act inactive, procasp7 counter inactive and AHR activator inactive.
